Measured values taken from ChEMBL document CHEMBL2034841, “Synthesis and evaluation of (2-(4-methoxyphenyl)-4-quinolinyl)(2-piperidinyl)methanol (NSC23925) isomers to reverse multidrug resistance in cancer” (J Med Chem, 2012).
Blank lines part the entries; values can stand above or below the molecule they belong to. Active and inactive are the calls of the source. No cut-off for these calls is given here.

Experiments:
SKOV-3TR (Homo sapiens) [1] = assay: Antitumor activity against human multidrug-resistant SKOV-3TR cells xenografted in Crl:SHO-Prkdc'SCIDHr'hr nude mouse assessed as tumor growth inhibition at 20 mg/kg, ip dosed twice weekly for two weeks starting two weeks post tumor cells implantation
[2] = target: T1, ATP-dependent translocase ABCB1 (Homo sapiens, UniProt P08183); assay: Inhibition of MDR1-mediated drug resistance in human multidrug-resistant SKOV3TR cells at 0.1 uM assessed as potentiation of paclitaxel potency by incubated for 6 days by MTT assay; format: cell-based; conditions: 144 h
In short: (§1)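 SKOV-3_TR cells were seeded at 2000/well in RPMI 1640 complete medium with varying paclitaxel concentrations plus the test agent at a fixed 0.1, 0.5 or 1 μM for 6 days. Viability was read by MTT, and IC50 was taken from fitted dose–response curves in triplicate wells. Fold reversal = IC50 without agent ÷ IC50 with agent.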

[3] = target: T1, ATP-dependent translocase ABCB1; assay: Inhibition of MDR1-mediated drug resistance in human multidrug-resistant SKOV3TR cells at 1 uM assessed as potentiation of paclitaxel potency by incubated for 6 days by MTT assay; format: cell-based; conditions: 144 h
In short: as §1

[4] = target: T1, ATP-dependent translocase ABCB1; assay: Inhibition of MDR1-mediated drug resistance in human multidrug-resistant SKOV3TR cells at 0.5 uM assessed as potentiation of paclitaxel potency by incubated for 6 days by MTT assay; format: cell-based; conditions: 144 h
In short: as §1

SKOV-3TR (Homo sapiens) [5] = assay: Potentiation of 20 mg/kg, ip paclitaxel antitumor potency in human multidrug-resistant SKOV-3TR cells xenografted in Crl:SHO-Prkdc'SCIDHr'hr nude mouse assessed as increase in tumor growth inhibition at 50 mg/kg, ip dosed twice weekly for two weeks starting two weeks post tumor cells implantation
[6] = target: T1, ATP-dependent translocase ABCB1; assay: Inhibition of MDR1 in human multidrug-resistant MCF7adr cells assessed drug level causing half maximal reversal of calcein AM accumulation deficit by fluorescence microscopy; conditions: read-out: INH
In short: (§2)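 Vybrant calcein AM efflux assay. Resistant cells (5000/well) were cultured for 24 h, then treated in triplicate with a range of test-agent concentrations for 1 h, followed by calcein AM for 30 min. Intracellular calcein fluorescence was imaged by fluorescence microscopy, and accumulation was compared across doses.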

Mus musculus [7] = assay: Toxicity in human multidrug-resistant SKOV-3TR cells xenografted in Crl:SHO-Prkdc'SCIDHr'hr nude mouse assessed as effect on body weight at 50 mg/kg, ip dosed twice weekly for two weeks starting two weeks post tumor cells implantation; conditions: in vivo
[8] = target: T1, ATP-dependent translocase ABCB1; assay: Inhibition of MDR1 in human multidrug-resistant SW480TR cells assessed drug level causing half maximal reversal of calcein AM accumulation deficit by fluorescence microscopy; format: cell-based; conditions: read-out: INH
In short: as §2

Mus musculus [9] = assay: Toxicity in human multidrug-resistant […] cells xenografted in Crl:SHO-Prkdc'SCIDHr'hr nude mouse assessed as mortality incidence at 50 mg/kg, ip dosed twice weekly for two weeks starting two weeks post tumor cells implantation; format: organism-based; set-up: dose 50 mg/kg, route intraperitoneal; conditions: in vivo
In short: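 […] cells injected subcutaneously with matrigel on day one. Dosing began two weeks later: ip injection twice a week for two weeks, given alone (50 mg/kg) or with paclitaxel (20 mg/kg); saline-injected controls. Mice checked daily for health and tumor growth. Toxicity judged from animal weight and mortality.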

[10] = target: Multidrug resistance-associated protein 1 (Homo sapiens, UniProt P33527); assay: Inhibition of MRP1-mediated drug resistance in human multidrug-resistant H-69AR cells; format: cell-based
In short: (§3)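 H-69AR (MRP1) or MCF-7/MX (BCRP) cells were plated in 96-well plates and treated with chemotherapy drugs plus the test agent as in the Pgp reversal assay: 2000 cells/well, 6 days, MTT read-out. IC50 values came from triplicate dose–response curves. Cells were grown in RPMI 1640 with 10% FBS at 37 °C, 5% CO2.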

[11] = target: T1, ATP-dependent translocase ABCB1; assay: Inhibition of MDR1 in human multidrug-resistant SW480TR cells assessed as increase in calcein AM accumulation by fluorescence microscopy; format: cell-based
In short: as §2

[12] = target: T1, ATP-dependent translocase ABCB1; assay: Inhibition of MDR1 in human multidrug-resistant MCF7adr cells assessed as potentiation of doxorubicin-induced cell death at 1 uM incubated for 72 hrs by MTT assay
SKOV-3TR (Homo sapiens) [13] = assay: Antitumor activity against human multidrug-resistant SKOV-3TR cells xenografted in Crl:SHO-Prkdc'SCIDHr'hr nude mouse assessed as tumor growth inhibition at 50 mg/kg, ip dosed twice weekly for two weeks starting two weeks post tumor cells implantation
[14] = target: T1, ATP-dependent translocase ABCB1; assay: Inhibition of MDR1 in human multidrug-resistant SW480TR cells assessed as potentiation of doxorubicin-induced cell death at 1 uM incubated for 72 hrs by MTT assay; format: cell-based
[15] = target: T1, ATP-dependent translocase ABCB1; assay: Inhibition of MDR1 in human multidrug-resistant MCF7adr cells assessed drug level causing maximal reversal of calcein AM accumulation deficit by fluorescence microscopy
In short: as §2

[16] = target: T1, ATP-dependent translocase ABCB1; assay: Inhibition of MDR1 in human multidrug-resistant MCF7adr cells assessed as increase in calcein AM accumulation by fluorescence microscopy
In short: as §2

[17] = target: T1, ATP-dependent translocase ABCB1; assay: Inhibition of MDR1 in human multidrug-resistant SW480TR cells assessed drug level causing maximal reversal of calcein AM accumulation deficit by fluorescence microscopy; format: cell-based
In short: as §2

[18] = target: T1, ATP-dependent translocase ABCB1; assay: Inhibition of MDR1 in human multidrug-resistant MCF7adr cells assessed as potentiation of doxorubicin-induced apoptosis at 1 uM incubated for 72 hrs by M30-apoptosense ELISA assay
In short: (§4)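 MCF-7adr or SW480_TR cells were seeded at 8000/well for 24 h, then treated for 72 h with 0.5 μM doxorubicin, 1 μM test agent, or both. Cells were lysed with 10% NP-40, and apoptosis was quantified by M30-Apoptosense ELISA following kit instructions.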

[19] = target: T1, ATP-dependent translocase ABCB1; assay: Inhibition of MDR1 in human multidrug-resistant SW480TR cells assessed as potentiation of doxorubicin-induced apoptosis at 1 uM incubated for 72 hrs by M30-apoptosense ELISA assay; format: cell-based
In short: as §4

[20] = target: T2, Broad substrate specificity ATP-binding cassette transporter ABCG2 (Homo sapiens, UniProt Q9UNQ0); assay: Inhibition of BCRP-mediated drug resistance in human multidrug-resistant MCF7/MX cells; format: cell-based
T2 sequence (Q9UNQ0 whole entry): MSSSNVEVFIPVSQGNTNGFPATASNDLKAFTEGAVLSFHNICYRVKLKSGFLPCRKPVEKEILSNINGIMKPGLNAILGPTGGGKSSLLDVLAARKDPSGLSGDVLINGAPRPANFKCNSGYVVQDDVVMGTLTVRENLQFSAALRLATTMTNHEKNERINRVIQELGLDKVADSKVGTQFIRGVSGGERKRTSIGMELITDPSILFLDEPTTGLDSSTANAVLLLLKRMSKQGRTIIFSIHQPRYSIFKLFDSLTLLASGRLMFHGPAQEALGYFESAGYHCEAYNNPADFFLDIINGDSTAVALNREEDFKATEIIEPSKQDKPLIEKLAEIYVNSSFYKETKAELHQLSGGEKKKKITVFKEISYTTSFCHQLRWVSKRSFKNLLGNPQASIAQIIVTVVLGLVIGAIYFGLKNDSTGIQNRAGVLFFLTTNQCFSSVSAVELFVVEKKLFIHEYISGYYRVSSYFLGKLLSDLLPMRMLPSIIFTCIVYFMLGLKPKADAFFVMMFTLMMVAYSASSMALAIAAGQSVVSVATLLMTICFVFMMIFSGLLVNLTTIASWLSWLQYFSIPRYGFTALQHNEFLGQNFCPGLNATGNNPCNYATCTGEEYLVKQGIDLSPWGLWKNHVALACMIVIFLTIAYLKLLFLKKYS
In short: as §3

T1 sequence (P08183 whole entry): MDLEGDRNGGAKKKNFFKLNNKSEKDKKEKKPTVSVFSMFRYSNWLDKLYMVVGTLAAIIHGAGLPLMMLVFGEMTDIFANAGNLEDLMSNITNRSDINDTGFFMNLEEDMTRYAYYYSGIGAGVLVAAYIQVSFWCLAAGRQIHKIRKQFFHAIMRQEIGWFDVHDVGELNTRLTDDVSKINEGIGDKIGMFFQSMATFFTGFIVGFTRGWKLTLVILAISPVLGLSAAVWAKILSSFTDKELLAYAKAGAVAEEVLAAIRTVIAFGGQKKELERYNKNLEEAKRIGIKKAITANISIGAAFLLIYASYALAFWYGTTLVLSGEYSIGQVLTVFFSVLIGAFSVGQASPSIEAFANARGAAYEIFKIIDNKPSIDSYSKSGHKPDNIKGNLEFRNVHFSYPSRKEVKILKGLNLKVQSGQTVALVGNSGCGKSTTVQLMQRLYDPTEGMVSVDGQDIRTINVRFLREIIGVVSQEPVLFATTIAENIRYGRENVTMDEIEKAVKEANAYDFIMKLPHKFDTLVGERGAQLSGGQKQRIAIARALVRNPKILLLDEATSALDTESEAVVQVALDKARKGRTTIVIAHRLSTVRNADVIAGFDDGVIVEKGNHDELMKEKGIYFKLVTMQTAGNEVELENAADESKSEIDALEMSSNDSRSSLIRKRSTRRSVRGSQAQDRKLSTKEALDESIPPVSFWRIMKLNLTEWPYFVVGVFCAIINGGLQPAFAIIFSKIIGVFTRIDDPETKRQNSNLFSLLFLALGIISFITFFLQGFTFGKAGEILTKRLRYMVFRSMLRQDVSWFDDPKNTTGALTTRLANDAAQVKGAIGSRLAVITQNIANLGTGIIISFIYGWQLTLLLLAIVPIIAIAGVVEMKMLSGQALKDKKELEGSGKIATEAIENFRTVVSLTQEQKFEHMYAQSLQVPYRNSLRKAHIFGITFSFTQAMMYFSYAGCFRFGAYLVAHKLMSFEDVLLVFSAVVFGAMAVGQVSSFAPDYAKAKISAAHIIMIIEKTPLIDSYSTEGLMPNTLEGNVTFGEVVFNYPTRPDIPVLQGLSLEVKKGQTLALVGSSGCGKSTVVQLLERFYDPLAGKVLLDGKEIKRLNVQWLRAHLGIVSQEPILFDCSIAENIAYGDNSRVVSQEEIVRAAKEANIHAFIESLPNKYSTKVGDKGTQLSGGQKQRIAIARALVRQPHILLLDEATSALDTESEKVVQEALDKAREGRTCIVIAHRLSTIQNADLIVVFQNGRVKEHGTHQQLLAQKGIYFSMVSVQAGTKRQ
Multidrug resistance-associated protein 1, sequence (P33527 whole entry): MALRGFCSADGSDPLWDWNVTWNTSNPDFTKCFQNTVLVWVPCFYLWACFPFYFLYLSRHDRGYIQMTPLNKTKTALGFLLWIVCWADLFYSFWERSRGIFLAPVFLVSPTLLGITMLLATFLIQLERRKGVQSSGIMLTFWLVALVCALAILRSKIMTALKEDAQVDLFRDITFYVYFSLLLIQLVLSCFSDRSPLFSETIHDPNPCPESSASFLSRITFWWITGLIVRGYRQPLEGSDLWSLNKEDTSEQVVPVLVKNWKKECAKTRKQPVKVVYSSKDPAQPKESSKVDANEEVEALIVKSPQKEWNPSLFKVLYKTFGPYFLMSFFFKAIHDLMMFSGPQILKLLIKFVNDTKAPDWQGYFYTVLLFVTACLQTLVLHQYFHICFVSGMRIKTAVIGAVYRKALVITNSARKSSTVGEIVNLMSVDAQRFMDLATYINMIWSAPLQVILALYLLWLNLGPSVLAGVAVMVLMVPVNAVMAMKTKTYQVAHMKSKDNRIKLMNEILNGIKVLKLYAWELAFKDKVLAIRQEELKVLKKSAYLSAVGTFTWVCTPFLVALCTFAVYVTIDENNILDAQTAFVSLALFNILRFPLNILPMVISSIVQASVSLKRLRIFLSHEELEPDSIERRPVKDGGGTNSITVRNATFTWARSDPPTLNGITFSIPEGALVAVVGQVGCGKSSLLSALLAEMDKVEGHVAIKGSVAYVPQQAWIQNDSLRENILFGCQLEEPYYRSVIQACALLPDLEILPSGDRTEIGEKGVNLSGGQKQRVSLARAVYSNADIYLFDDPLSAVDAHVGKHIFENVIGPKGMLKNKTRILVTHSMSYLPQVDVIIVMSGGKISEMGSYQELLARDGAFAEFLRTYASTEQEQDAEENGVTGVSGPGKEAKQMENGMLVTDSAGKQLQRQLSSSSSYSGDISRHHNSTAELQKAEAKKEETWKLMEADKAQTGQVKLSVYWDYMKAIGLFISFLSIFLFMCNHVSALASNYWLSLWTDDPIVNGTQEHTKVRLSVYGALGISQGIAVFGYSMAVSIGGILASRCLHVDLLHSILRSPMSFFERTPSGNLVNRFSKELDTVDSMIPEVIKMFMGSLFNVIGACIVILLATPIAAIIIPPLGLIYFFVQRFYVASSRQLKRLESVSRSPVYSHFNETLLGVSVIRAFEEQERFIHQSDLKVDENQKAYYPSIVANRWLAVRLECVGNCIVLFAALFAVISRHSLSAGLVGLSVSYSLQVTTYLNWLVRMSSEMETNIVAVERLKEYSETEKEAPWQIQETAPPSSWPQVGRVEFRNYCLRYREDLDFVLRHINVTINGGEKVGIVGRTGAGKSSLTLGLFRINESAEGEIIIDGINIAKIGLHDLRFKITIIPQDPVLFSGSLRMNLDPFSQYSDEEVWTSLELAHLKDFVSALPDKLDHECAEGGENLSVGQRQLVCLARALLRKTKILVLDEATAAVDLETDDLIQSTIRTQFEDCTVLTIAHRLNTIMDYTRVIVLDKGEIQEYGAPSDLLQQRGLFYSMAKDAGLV

Structure (SMILES): CC(=O)O[C@H]1C(=O)[C@@]2(C)[C@H]([C@H](OC(=O)c3ccccc3)[C@]3(O)C[C@H](OC(=O)[C@H](O)[C@@H](NC(=O)c4ccccc4)c4ccccc4)C(C)=C1C3(C)C)[C@]1(OC(C)=O)CO[C@@H]1C[C@@H]2O
growth inhibition (GI) (SKOV-3TR (Homo sapiens) [1]): inactive

Structure (SMILES): COc1ccc(-c2cc([C@H](O)[C@@H]3CCCCN3)c3ccccc3n2)cc1.Cl
inhibition (INH) [2]: Active
inhibition (INH) [3]: Active
inhibition (INH) [4]: Active

Structure (SMILES): COc1ccc(-c2cc([C@H](O)[C@H]3CCCCN3)c3ccccc3n2)cc1
Activity (SKOV-3TR (Homo sapiens) [5]): Active
inhibition (INH) [2]: Active
inhibition (INH) [3]: Active
IC50 [6]: 100 nM
Activity (Mus musculus [7]): Non-toxic
inhibition (INH) [4]: Active
IC50 [8]: 100 nM
Activity (Mus musculus [9]): Non-toxic
inhibition (INH) [10]: Not Active
inhibition (INH) [11]: Dose-dependent effect
inhibition (INH) [12]: Active
growth inhibition (GI) (SKOV-3TR (Homo sapiens) [13]): inactive
inhibition (INH) [14]: Active
INH [15]: 500 nM
inhibition (INH) [16]: Dose-dependent effect
INH [17]: 500 nM
inhibition (INH) [18]: Active
inhibition (INH) [19]: Active
inhibition (INH) [20]: Not Active

Results, then the molecule that gave them:

inhibition (INH) [2]: Not Active
inhibition (INH) [3]: Not Active
inhibition (INH) [4]: Not Active
Structure (SMILES): COc1ccc(-c2cc([C@@H](O)[C@@H]3CCCCN3)c3ccccc3n2)cc1.Cl

inhibition (INH) [2]: Active
inhibition (INH) [3]: Active
inhibition (INH) [4]: Active
Structure (SMILES): COc1ccc(-c2cc([C@@H](O)[C@H]3CCCCN3)c3ccccc3n2)cc1.Cl
